# Assay results pooled from the literature.
# Protocols differ between the studies behind these lines.
# Target: Tyrosine-protein kinase JAK2 (JAK2, Homo sapiens, UniProt O60674)
# Read-out: enzyme activity
# Mode: inhibitor
Compound,method,tested at,remaining activity
CC(C)(O)[C@H]1CC[C@H](Nc2ccc3ncc(-c4cccc(C(F)(F)F)c4)n3n2)CC1,,1 µM,24.8%
O=C(NCCCNc1nc(Nc2cccc(CN3CCOCC3)c2)ncc1C1CC1)C1CCC1,radiometric,1 µM,46%
Cc1cnc(NC2CCOCC2)nc1-n1cnc(C(=O)NC(CN)c2cc(F)cc(Cl)c2)c1 (stereo not shown),radiometric,1 µM,104%
Cn1c(=O)n(-c2ccc(C(C)(C)C#N)cc2)c2c3cc(-c4cnc5ccccc5c4)ccc3ncc21,,10 µM,24%
CC(C)(C)c1nc(-c2cccc(NS(=O)(=O)c3c(F)cccc3F)c2F)c(-c2ccnc(N)n2)s1,radiometric,1 µM,90%
O=C(Nc1cccc(Nc2ncc(Br)c(NCCc3cnc[nH]3)n2)c1)N1CCCC1,radiometric,1 µM,24%
O=C(Nc1cnn(-c2csc(C(=O)NC3COC3)c2)c1)Nc1ccccc1Cl,,5 µM,98.2%
Cc1nn(CC(F)(F)F)cc1Nc1ncc(Br)c(NCc2ccc(S(N)(=O)=O)cc2)n1,radiometric,1 µM,70%
Cc1ccc(C(=O)Nc2ccc(CN3CCN(C)CC3)c(C(F)(F)F)c2)cc1C#Cc1cnc2cccnn12,,23.5 nM,58%
CC(C)(C)c1nc2c(s1)c1nc(N)ncc1c1ccc(NS(=O)(=O)c3c(F)cccc3F)c(F)c12,radiometric,1 µM,85%
COc1cc(Cl)c(C(=O)N[C@@H](CN[C@H]2CC[C@@H](N)CC2)Cc2ccc(C#N)cc2)cc1-c1ccc(CN[C@H](C)c2ccc(C)cc2)o1,,1 µM,104%
Oc1cccc(-c2nc(N3CCOCC3)c3oc4ncccc4c3n2)c1,,10 µM,93%
CN1CCc2cc(Nc3ncc(C4CC4)c(NCCCNC(=O)C4CCC4)n3)ccc2C1,radiometric,1 µM,44%
COc1cc(Nc2cnc(C#N)c(O[C@H](C)CN(C)C)n2)ncc1-c1cnn(C)c1,radiometric,10 µM,41%
Brc1cnc(Nc2cccc(CN3CCOCC3)c2)nc1NCCc1c[nH]cn1,radiometric,1 µM,6%
O=C(Nc1cnn(-c2csc(C(=O)NC3COC3)c2)c1)Nc1c(F)cccc1Cl,,5 µM,96.5%
